Source: ChEMBL document CHEMBL1649568, “Efficacy of aerosol MP-376, a levofloxacin inhalation solution, in models of mouse lung infection due to Pseudomonas aeruginosa” (Antimicrob Agents Chemother, 2009)
≈ marks a conversion by molar mass, not a printed value.

Legend:
Pseudomonas aeruginosa [1] = assay: Bactericidal activity against Pseudomonas aeruginosa NH57388A infected in Swiss neutropenic mouse assessed as reduction in lung bacterial load at 60 mg/kg BID administered 24 hrs post infection through aerosol; format: functional
Summary of the method: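 In the chronic alginate-embedded NH57388A lung infection (cyclophosphamide 150 mg/kg i.p. once, 4 days before; about 10⁸ CFU/ml inoculum), mice got aerosol doses by microsprayer (50 µl, isoflurane) twice daily for 3 days from 24 h postinfection. Lungs homogenized and plated 12–16 h after the final dose; log CFU/lung.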

Pseudomonas aeruginosa [2] = assay: Antimicrobial activity against Pseudomonas aeruginosa ATCC 27853 infected in Swiss neutropenic mouse assessed as mouse survival rate at 60 mg/kg BID administered 24 hrs post infection through aerosol
Pseudomonas aeruginosa [3] = assay: Antimicrobial activity against Pseudomonas aeruginosa ATCC 27853 by broth microdilution method; format: functional
Summary of the method: (§1)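 Broth microdilution per CLSI. Inoculum 5 × 10⁵ CFU/ml, twofold dilutions of antibiotic in medium, 24 h at 35°C. Growth read at 600 nm and by eye with a reading mirror. MIC is the lowest concentration with no visible growth.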

Pseudomonas aeruginosa [4] = assay: Antimicrobial activity against Pseudomonas aeruginosa isolate NH57388A by broth microdilution method; format: functional; summary of the method: as §1
Mus musculus [5] = organism: Mus musculus; assay: Toxicity in Pseudomonas aeruginosa ATCC 27853 infected Swiss mouse; format: functional
Pseudomonas aeruginosa [6] = assay: Antimicrobial activity against Pseudomonas aeruginosa NH57388A infected in Swiss neutropenic mouse assessed as lung bacterial load at 30 mg/kg, ip BID administered 24 hrs post infection (reference value: 8.89 logCFU); format: functional; details: route intraperitoneal
Mus musculus [7] = assay: Cmax in mouse at 60 mg/kg, ip administered as single dose; format: ADME, organism-based; set-up: dose 60 mg/kg, route intraperitoneal; details: in vivo
Mus musculus [8] = assay: Cmax in mouse at 60 mg/kg, administered as single dose through aerosol; format: ADME, organism-based; set-up: dose 60 mg/kg; details: in vivo, inhaled_or_intranasal
Pseudomonas aeruginosa [9] = assay: Antimicrobial activity against Pseudomonas aeruginosa ATCC 27853 infected in Swiss neutropenic mouse assessed as reduction in lung bacterial load at 32 mg/kg, ip BID administered 24 hrs post infection; format: functional; details: route intraperitoneal
Summary of the method: (§2)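 Female Swiss mice (5–6 wk) made neutropenic with cyclophosphamide 150 mg/kg i.p. on days 1 and 3. On day 4, intratracheal instillation of 0.05 ml strain ATCC 27853 suspension at ca. 1–6 × 10⁵ CFU/ml. From 24 h postinfection, two i.p. doses over 24 h, n = 8. Lungs taken 12–16 h after the last dose, homogenized in saline and plated; mean log CFU/lung compared with an untreated baseline group.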

Pseudomonas aeruginosa [10] = assay: Antimicrobial activity against Pseudomonas aeruginosa NH57388A infected in Swiss neutropenic mouse assessed as lung bacterial load at 15 mg/kg, ip BID administered 24 hrs post infection (reference value: 8.89 logCFU); format: functional; details: route intraperitoneal
Pseudomonas aeruginosa [11] = assay: Antimicrobial activity against Pseudomonas aeruginosa ATCC 27853 infected in Swiss neutropenic mouse assessed as reduction in lung bacterial load at […], ip BID administered 24 hrs post infection; format: functional; details: route intraperitoneal
Pseudomonas aeruginosa [12] = assay: Antimicrobial activity against Pseudomonas aeruginosa ATCC 27853 infected in Swiss neutropenic mouse assessed as reduction in lung bacterial load at 63 mg/kg, ip BID administered 24 hrs post infection; format: functional; details: route intraperitoneal; summary of the method: as §2
Pseudomonas aeruginosa [13] = assay: Antimicrobial activity against Pseudomonas aeruginosa NH57388A infected in Swiss neutropenic mouse assessed as lung bacterial load at 60 mg/kg, ip BID administered 24 hrs post infection (reference value: 8.89 logCFU); format: functional; details: route intraperitoneal
Pseudomonas aeruginosa [14] = assay: Antimicrobial activity against Pseudomonas aeruginosa ATCC 27853 infected in Swiss neutropenic mouse assessed as mouse survival rate at 400 mg/kg BID administered 24 hrs post infection through aerosol; format: functional
Summary of the method: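 Female Swiss mice were made neutropenic (cyclophosphamide 150 mg/kg i.p., days 1 and 3) and infected intratracheally on day 4 with ATCC 27853, 0.05 ml at ca. 1–6 × 10⁵ CFU/ml. Aerosol via microsprayer to the bifurcation (50 µl) under isoflurane, twice daily for 48 h from 24 h postinfection. Survival observed to 9 days postinfection, n = 10.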

| Cmax (Mus musculus [7]) | Cmax (Mus musculus [8]) | Structure (SMILES) | log10cfu (Pseudomonas aeruginosa [1]) | Activity (Pseudomonas aeruginosa [2]) | MIC (Pseudomonas aeruginosa [3]) | MIC (Pseudomonas aeruginosa [4]) | MTD (Mus musculus [5]) | log10cfu (Pseudomonas aeruginosa [6]) | log10cfu (Pseudomonas aeruginosa [9]) | log10cfu (Pseudomonas aeruginosa [10]) | log10cfu (Pseudomonas aeruginosa [11]) | log10cfu (Pseudomonas aeruginosa [12]) | log10cfu (Pseudomonas aeruginosa [13]) | Activity (Pseudomonas aeruginosa [14]) |
| --- | --- | --- | --- | --- | --- | --- | --- | --- | --- | --- | --- | --- | --- | --- |
|  |  | NC[C@H]1O[C@H](O[C@H]2[C@H](O)[C@@H](O[C@H]3O[C@H](CO)[C@@H](O)[C@H](N)[C@H]3O)[C@H](N)C[C@@H]2N)[C@H](N)C[C@@H]1O [TOBRAMYCIN] | 2.9 | 60% | 0.25 µg/mL (≈ 0.535 µM) | 0.5 µg/mL (≈ 1.07 µM) | 60 mg/kg |  |  |  |  |  |  |  |
| 18.6 mg/kg | 550 mg/kg | C[C@H]1COc2c(N3CCN(C)CC3)c(F)cc3c(=O)c(C(=O)O)cn1c23.C[C@H]1COc2c(N3CCN(C)CC3)c(F)cc3c(=O)c(C(=O)O)cn1c23.O [LEVOFLOXACIN] |  |  |  |  |  | 5.73 | 0.65 | 7.83 | 3.5 | 2.7 | 4.93 |  |
|  |  | C[C@H]1[C@H](NC(=O)/C(=N\OC(C)(C)C(=O)O)c2csc(N)n2)C(=O)N1S(=O)(=O)O [AZTREONAM] |  |  | 4 µg/mL (≈ 9.19 µM) | 4 µg/mL (≈ 9.19 µM) | 400 mg/kg |  |  |  |  |  |  | 20% |
